Most compounds without a hit are left out; they make up all but 2.3% or so of the library.
TRPC4 potent – allosteric potentiators of mouse TRPC4 channel | HEK293 TRPC4beta/mu-opioid, DAMGO EC20, Fluo-4 Ca2+ flux; hits give high values | B-score at 10 µM | 0.42% of 310,000 active | AID 2227;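 active means B-score of calcium response area above 5 SD of library B-scores, with initial fluorescence ratio within 5 SD of library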;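 further: B-score of integrated fluorescence ratio over time as area under calcium response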
Target sequence (Q9QUQ5 whole entry, looked up): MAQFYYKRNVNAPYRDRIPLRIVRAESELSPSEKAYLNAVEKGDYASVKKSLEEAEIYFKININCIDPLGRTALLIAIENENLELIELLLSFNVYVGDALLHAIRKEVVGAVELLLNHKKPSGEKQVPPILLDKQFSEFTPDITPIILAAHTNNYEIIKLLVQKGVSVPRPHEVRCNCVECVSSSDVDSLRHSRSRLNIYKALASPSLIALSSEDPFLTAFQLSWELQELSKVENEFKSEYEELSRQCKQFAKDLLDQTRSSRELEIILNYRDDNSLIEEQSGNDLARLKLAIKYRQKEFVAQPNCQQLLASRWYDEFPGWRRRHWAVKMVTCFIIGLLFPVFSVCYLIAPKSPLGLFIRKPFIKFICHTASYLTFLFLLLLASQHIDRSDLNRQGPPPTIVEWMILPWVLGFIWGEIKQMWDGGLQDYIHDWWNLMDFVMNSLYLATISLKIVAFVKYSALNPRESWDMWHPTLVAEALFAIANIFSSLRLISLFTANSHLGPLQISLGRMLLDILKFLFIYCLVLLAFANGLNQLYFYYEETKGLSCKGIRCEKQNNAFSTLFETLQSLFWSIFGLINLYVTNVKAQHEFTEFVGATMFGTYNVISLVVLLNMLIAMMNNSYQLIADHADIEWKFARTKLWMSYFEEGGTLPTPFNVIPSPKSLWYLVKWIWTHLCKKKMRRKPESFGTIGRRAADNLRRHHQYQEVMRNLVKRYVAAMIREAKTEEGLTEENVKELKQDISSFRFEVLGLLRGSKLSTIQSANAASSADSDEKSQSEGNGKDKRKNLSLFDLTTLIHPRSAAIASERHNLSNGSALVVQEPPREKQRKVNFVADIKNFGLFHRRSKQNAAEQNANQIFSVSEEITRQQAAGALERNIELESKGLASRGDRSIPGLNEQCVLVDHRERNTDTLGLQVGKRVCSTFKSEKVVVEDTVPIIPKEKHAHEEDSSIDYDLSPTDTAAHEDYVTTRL
TRPC4 agonist – activators of mouse TRPC4 channel; B-score at 10 µM; HEK293 TRPC4beta/mu-opioid, Fluo4 calcium fluorescence; hits give high values; Q9QUQ5; AID 2237; 0.49% of 310,000 active;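 active means B-score above 5 SD of library B-scores, and initial fluorescence ratio not above library mean plus 5 SD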;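 further: positive B-score marks a calcium rise read as TRPC4 activation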
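System: HEK293 cells stably co-expressing mouse TRPC4beta and mu-opioid receptor; Schedule: Fluo4 dye loading 45 min at room temperature, 110 s recording; Detection: Fluo4 fluorescence, kinetic; Evaluation: B-scored integrated calcium fluorescence ratio; Controls: buffer (low) and maximal DAMGO (high).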
TRPC6 activator – mouse TRPC6 channel activation; B-score at 10 µM; HEK293-TRPC6 membrane potential dye fluorescence; hits give high values; 0.13% of 310,000 active; AID 2550;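 active means B-score of the integrated fluorescence ratio above library mean plus 3 SD, and starting fluorescence ratio within library mean plus 5 SD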;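 further: higher score means more depolarization so channel activation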
TRPC4 block – inhibitors of mouse TRPC4 channel; AID 2247; 0.39% of 300,000 active; HEK293 TRPC4beta/mu-opioid, DAMGO-evoked Fluo4 calcium flux; hits give low values; B-score at 10 µM;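 active means B-score over 3 SD under the library average, no early fluorescence shift, positive overall ratio signal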
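Assay system: TRPC4beta/mu-opioid receptor HEK293 cell line; compound dosing: single concentration per test compound; detection: Fluo4 Ca2+ flux fluorescence; evaluation: per-well B score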
TRPC6 inhibitor – inhibitors of mouse TRPC6 channel | 1.1% of 310,000 active | HEK293-TRPC6, membrane potential dye, ACh-evoked depolarization; hits give low values | B-score at 10 µM | Q61143 | AID 2553;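 active means B-score under library mean minus 3 SD, initial fluorescence not abnormally high, positive integrated signal ratio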;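 further: B-score derived from integrated fluorescence ratio over the kinetic read; more negative B-score means stronger inhibition of depolarization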
TRPC4 sel inh 2 – second selectivity test of TRPC6 inhibitors: effect on mouse TRPC4. HEK293 TRPC4/MOR, membrane potential dye fluorescence; channel activated by saturating DAMGO dose. 42% of 920 active. AID 2776. shares compounds with TRPC6 inhibitor. inhibition, % at 10 µM;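 active means compounds whose fluorescence signal differed from control wells by over 3 SD, either direction, in both duplicate plates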
TRPC4 spec – selectivity of TRPC6 inhibitors: effect on mouse TRPC4; shares compounds with TRPC6 inhibitor; HEK293 TRPC4/mu-opioid, membrane potential fluorescence; activity change, negative = inhibition, % at 10 µM; 61% of 920 active; AID 2777;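 active means rise or fall in signal beyond 3 SD of buffer-only wells in both replicate plates, either sign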;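 further: integrated kinetic ratio of fluorescence range over baseline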
HEK293 MPD ctr 2-1 – parental HEK293 nonspecific activity of TRPC6 inhibitors, second screen; parental HEK293 membrane potential dye fluorescence; maximal acetylcholine challenge after compound addition; AID 2779; signal change vs control, % at 10 µM; shares compounds with TRPC6 inhibitor; 31% of 920 active;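 active means membrane potential signal moving either way by over 3 SD of the maximum-effect control, in both duplicate plates, meaning non-specific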
HEK293 MPD ctr-1 – parental HEK293 nonspecific activity of TRPC6 inhibitors | shares compounds with TRPC6 inhibitor | parental HEK293 membrane potential dye fluorescence | membrane potential signal change, % at 10 µM | 60% of 920 active;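 active means membrane potential signal shifting up or down by more than 3 SD of buffer-only wells, on both duplicate plates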
HEK293 MPD ctr-2 – counter-screen for TRPC6 modulators: effect in parental HEK293 cells; 51% of 2,400 active; AID 488924; shares compounds with TRPC6 inhibitor; membrane potential signal change, % at 10 µM; membrane potential dye fluorescence;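 active means membrane potential signal moves up or down beyond 5 SD from buffer-only wells, on both duplicate plates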
HEK293 MPD ctr 2-2 – second counter-screen for TRPC6 modulators: effect in parental HEK293 cells. membrane potential dye fluorescence; after compound, maximal acetylcholine stimulation. shares compounds with TRPC6 inhibitor. AID 488926. 14% of 2,400 active. inhibition, % at 10 µM;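 active means membrane potential signal drops by more than 5 SD from the mean control signal, in both duplicate plates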;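 further: plate controls were acetylcholine ECmax control wells for no effect and buffer only wells for full effect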
TRPC4/MOR mod – mouse TRPC4 off-target activity of TRPC6 modulators; 69% of 2,400 active; percent change from control (negative = decrease, positive = increase), % at 10 µM; shares compounds with TRPC6 inhibitor; HEK293 TRPC4/mu-opioid, membrane potential fluorescence;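 active means membrane potential signal moved up or down beyond 5 SD of buffer control wells, in both duplicate plates, actives on both sides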;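 further: plate controls were assay buffer wells for no effect and DAMGO maximal-effect wells for full effect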
TRPC4/MOR inh 2 – second check of whether TRPC6 modulators also affect mouse TRPC4; shares compounds with TRPC6 inhibitor; HEK293 TRPC4/mu-opioid, membrane potential dye fluorescence; stimulated with maximal-effect DAMGO; inhibition, % at 10 µM; 55% of 2,400 active;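 active means drop in membrane potential signal beyond 5 SD of the control wells in both duplicate plates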;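 further: TRPC4 counter screen for TRPC6 hits run under conditions tuned for TRPC6 not TRPC4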
TRPC6 inh conf – confirmation of mouse TRPC6 inhibitors | shares compounds with TRPC6 inhibitor | HEK293-TRPC6, membrane potential dye, ACh-evoked depolarization | inhibition, % at 10 µM | 43% of 3,300 active | AID 488960;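 active means fluorescence ratio falls more than 5 SD below the full-stimulation control mean, in both duplicate runs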;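 further: integrated fluorescence ratio of peak minus minimum over baseline after agonist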
TRPC6 act confirm – mouse TRPC6 activator confirmation; 11% of 2,800 active; shares compounds with TRPC6 inhibitor; activation, % at 10 µM; HEK293-TRPC6 membrane potential dye fluorescence, FDSS;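 active means ratio signal rise beyond 5 SD above unstimulated control wells' mean, seen in both duplicate runs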;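 further: plate controls were buffer EC0 wells for no effect and acetylcholine ECmax response for full effect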
Active calls of the source: *; i = inactive; · = no result given; + = active, no number.

SMILES | TRPC4 potent | TRPC4 agonist | TRPC6 activator | TRPC4 block | TRPC6 inhibitor | HEK293 MPD ctr-2 | HEK293 MPD ctr 2-2 | TRPC4/MOR mod | TRPC4/MOR inh 2 | TRPC6 inh conf | TRPC6 act confirm | others
CCN1CCc2c(C#N)c(NCc3ccccc3)nc(N(CC)CC)c2C1 | i | i | i | i | -7.2* | · | · | · | · | i | i | TRPC4 sel inh 2=66%*;TRPC4 spec=-10%*;HEK293 MPD ctr 2-1=i;HEK293 MPD ctr-1=i
CN(C)c1nc(N)ncc1-c1ccc(Oc2ccccc2)cc1 | i | i | i | i | i | · | · | · | · | · | ·
COc1ccc(-n2c(-c3ccc(Cl)cc3)c[n+]3c2CCc2ccccc2-3)cc1 | i | i | i | i | -5.1* | -123%* | i | -17%* | 42%* | i | i
CCOC(=O)C(=O)Nc1ccc(OCc2ccccc2)cc1 | i | i | i | i | i | · | · | · | · | · | ·
COc1ccc(-n2c(NCCN(C)C)nc3sc4c(c3c2=O)CCCCC4)cc1 | i | i | i | i | -7.5* | · | · | · | · | i | i | TRPC4 sel inh 2=i;TRPC4 spec=i;HEK293 MPD ctr 2-1=i;HEK293 MPD ctr-1=i
CSCCC(NC(=O)COc1ccccc1)C(=O)N1CCCC(C)C1 (stereo unspecified) | i | i | i | i | i | · | · | · | · | · | ·
CN(C)S(=O)(=O)c1ccc(N2CCCC2)c(C(=O)OCC(=O)N2CCN(c3ccccc3)CC2)c1 | i | i | i | i | i | · | · | · | · | · | ·
COc1cc(OC)c2c(C)cc(=O)oc2c1C(CCN1CCOCC1)c1ccc(N(C)C)cc1 (stereo unspecified) | i | i | i | i | -5.3* | -141%* | i | -28%* | 52%* | 42%* | i
CN(NS(=O)(=O)c1ccc(Br)cc1)c1nc(C(F)(F)F)nc2ccccc12 | i | i | i | i | -5.9* | i | i | 18%* | 37%* | 46%* | ·
O=C(/C(=C/c1ccc(Cl)cc1)c1nc2ccccc2[nH]1)c1cccs1 | i | i | i | i | -6.8* | · | · | · | · | i | i | TRPC4 sel inh 2=i;TRPC4 spec=i;HEK293 MPD ctr 2-1=i;HEK293 MPD ctr-1=i
N#CCCN(C(=O)COC(=O)c1ccc(CNS(=O)(=O)c2ccc(F)c(Cl)c2)cc1)c1ccc(F)cc1 | i | i | i | i | i | · | · | · | · | · | ·
Cc1cc(C)cc(NC(=O)C[n+]2ccccc2)c1 | i | i | i | i | i | · | · | · | · | · | ·
Cc1ccc(Nc2nc(NCCCN3CCOCC3)nc(N)c2[N+](=O)[O-])cc1C | i | i | i | i | i | · | · | · | · | · | ·
CN1CCN(c2ccccc2NC(=O)c2cccc([N+](=O)[O-])c2)CC1 | i | i | i | i | i | · | · | · | · | · | ·
COc1ccccc1C(=O)C1CCCN(C(=O)c2cn3cc(Cl)ccc3n2)C1 (stereo unspecified) | i | i | i | i | -8.2* | · | · | · | · | i | i | TRPC4 sel inh 2=i;TRPC4 spec=0.1%*;HEK293 MPD ctr 2-1=i;HEK293 MPD ctr-1=0.3%*
Cc1nnc2ccc(-c3cccc(NC(=O)c4ccc(Br)o4)c3)nn12 | i | i | i | i | i | · | · | · | · | · | ·
Cc1ccccc1Nc1nc(N)c2ccccc2n1 | i | i | i | i | -6.8* | · | · | · | · | 70%* | i | TRPC4 sel inh 2=32%*;TRPC4 spec=-26%*;HEK293 MPD ctr 2-1=36%*;HEK293 MPD ctr-1=-330%*
CC(C)(C)c1ccc(S(=O)(=O)N2CCC(CO)(CC3CCCCO3)CC2)cc1 (stereo unspecified) | i | i | i | i | -5.8* | i | i | 17%* | i | i | ·
CCN(CC)CCN1C(=O)c2ccccc2NC1c1ccc(Br)cc1 (stereo unspecified) | i | i | i | i | -6.7* | i | i | 18%* | 42%* | i | ·
O=C(CNC(=O)c1ccccc1F)N/N=C/c1cn[nH]c1-c1ccccc1 | i | i | i | i | -5.8* | i | i | i | i | i | ·
O=C(Nc1ccc(Br)cc1)c1cccc(-n2cnnn2)c1 | i | i | i | i | i | · | · | · | · | · | ·
Cc1ccc(CNS(=O)(=O)N(C)C)cc1 | i | i | i | i | i | · | · | · | · | · | ·
Cc1ccc(CSc2nccc(-c3c(C)nc4ccccn34)n2)cc1 | i | i | i | i | i | · | · | · | · | · | ·
COC(=O)c1ccccc1NC(=O)C1CCCC1 | i | i | i | i | i | · | · | · | · | · | ·
CCCOc1ccc(C(=O)NNC(=S)NC(=O)c2ccccc2[N+](=O)[O-])cc1 | i | i | i | i | i | · | · | · | · | · | ·
COc1ccc2c(C)c(CC(=O)N3CCN(C(=O)C4COc5ccccc5O4)CC3)c(=O)oc2c1 (stereo unspecified) | i | i | i | i | -5.3* | 238%* | i | 44%* | i | i | ·
CCN1CCN(c2cc(C)c3cc(NC(=O)c4cnccn4)ccc3n2)CC1 | i | i | i | i | -5.9* | i | 69%* | 11%* | 29%* | i | i
CC1=CC(=O)C=C(C)C1=NOS(=O)(=O)c1ccccc1 | i | i | i | i | i | · | · | · | · | · | ·
